Vif imaging: HIV Vif self-association inhibitors, primary screen, imaging, HEK293T, single point | 340,000 tested, 0.35% active | inhibition, % at 7.49 µM | HEK293T cells, Vif self-association by quenched fluorescence, 24 h; in the data active = inhibition above about 50%, passing the limit was not always enough
H9c2 TAG inh: inhibitors of triacylglycerol accumulation, primary screen, cell-based, uHTS, fluorescence, H9c2; H9c2 cells, Nile Red lipid (TAG) fluorescence; cells loaded with 200 µM oleic acid; inhibition, % at 12.5 µM; 230,000 tested, 0.66% active; AID 651582, 2012;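 active = pattern-corrected inhibition of lipid staining of at least 50% with the nuclear-stain viability signal not falling by more than 50%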;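 also: 0% = DMSO wells and 100% = triacsin C control wells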
Bfl-1 A1 inh: caspase 3/7 activation in MEF A1-2A-BIM cells, primary screen, A1 inhibitor project, cell-based, luminescence, HTS; Caspase-Glo 3/7 luminescence, 3 h; percent of clofoctol response, vehicle zero; caspase activation, % (concentration not given with the values); 330,000 tested, 0.066% active; AID 2462, 2010;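 active = over half of replicate activation scores above 10%, or exactly half above 10 with the replicate mean above 10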
SR-BI HDL uptake: inhibitors of SR-BI mediated HDL lipid uptake, primary screen, ldlA[mSR-BI] cells, fluorescence, single point | Scavenger receptor class B member 1 (Mus musculus), Q61009 | ldlA[mSR-BI] CHO cells, DiI-HDL uptake fluorescence, 3 h | inhibition, % at 12.5 µM | 320,000 tested, 0.96% active | AID 488896, 2010;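 active = mean replicate inhibition of at least 70% and a set share of replicates each scoring 70 or more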;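 also: 0% = median of neutral control wells and 100% = median of positive control wells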
Target sequence (Q61009 whole entry, looked up): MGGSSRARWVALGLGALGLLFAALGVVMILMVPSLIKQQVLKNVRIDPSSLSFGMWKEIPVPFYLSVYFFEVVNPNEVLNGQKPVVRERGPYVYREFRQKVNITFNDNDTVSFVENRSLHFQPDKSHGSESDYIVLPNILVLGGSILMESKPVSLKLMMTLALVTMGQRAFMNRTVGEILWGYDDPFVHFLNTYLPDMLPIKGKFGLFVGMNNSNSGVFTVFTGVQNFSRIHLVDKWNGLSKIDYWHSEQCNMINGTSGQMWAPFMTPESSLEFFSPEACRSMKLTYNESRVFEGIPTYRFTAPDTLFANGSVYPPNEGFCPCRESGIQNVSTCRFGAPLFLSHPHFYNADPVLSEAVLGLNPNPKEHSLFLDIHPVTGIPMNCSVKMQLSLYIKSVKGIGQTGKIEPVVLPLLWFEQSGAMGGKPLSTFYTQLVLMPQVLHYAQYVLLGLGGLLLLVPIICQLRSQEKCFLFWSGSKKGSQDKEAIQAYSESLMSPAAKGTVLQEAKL
SR-BI DiI-HDL act: activators of SR-BI mediated DiI-HDL uptake, primary screen, ldlA[mSR-BI] CHO cells, DiI fluorescence. 3 h; 100 = double the neutral-control signal. activation, % at 12.5 µM. 320,000 tested, 0.096% active;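 active = mean replicate activation of at least 60% and every replicate at or above 60%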;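 also: 0% = median plate neutral-control signal and 100% = twice that signal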
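Test system: SR-BI-overexpressing, LDLR-lacking CHO cells; Also added: labelled HDL, 10 µg/mL; Measured by: bottom-read cell fluorescence after medium removal, ex 550/em 595 nm; Timing: 3 h uptake period with compound, 37 °C; Buffer or medium: F12, 0.5% BSA, 25 mM HEPES; Doses: single compound concentration, delivered by pin transfer.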
* hit, by the source's call. A selection: hits, their analogues and other compounds. The true share with any hit is near 1.6%.

How did O=C1/C(=C/c2cccc([N+](=O)[O-])c2)CSc2ccc(Cl)cc21 do in these assays?
Vif imaging: 2; H9c2 TAG inh: 16; Bfl-1 A1 inh: 0; SR-BI HDL uptake: 18; SR-BI DiI-HDL act: -18

How did NC(=O)[C@H]1CC2(CC(c3cccc(NC(=O)COc4ccc(Cl)cc4)c3)=NO2)CN1C(=O)c1ccccc1C(=O)c1ccccc1 (some centres not stated) do in these assays?
Vif imaging: 2; H9c2 TAG inh: 24; Bfl-1 A1 inh: -1; SR-BI HDL uptake: 77*; SR-BI DiI-HDL act: -77

What do the screens show for `COc1ccccc1CNS(=O)(=O)c1ccc(Cl)s1`?
Vif imaging: -25; Bfl-1 A1 inh: 2; SR-BI HDL uptake: 7; SR-BI DiI-HDL act: -7

Results for COc1ccc(/C=C2\CCC/C(=C\c3ccc(OC)c(OC)c3OC)C2=O)c(OC)c1OC ?
Vif imaging: -6; SR-BI HDL uptake: 74*; SR-BI DiI-HDL act: -74

How did COc1cc(C2C(C#N)=C(N)Oc3cc(N)ccc32)cc(OC)c1OC (configuration not stated) do in these assays?
Vif imaging: 26; H9c2 TAG inh: 65*; Bfl-1 A1 inh: 2; SR-BI HDL uptake: 17; SR-BI DiI-HDL act: -17

What do the screens show for `C/C(=N/Nc1nc(-c2ccc(Cl)cc2)cs1)c1cccs1`?
Vif imaging: -7; H9c2 TAG inh: 33; Bfl-1 A1 inh: -1; SR-BI HDL uptake: 79*; SR-BI DiI-HDL act: -79

What do the screens show for `O=C(NC(=S)NNC(=O)c1ccccc1O)c1ccco1`?
Vif imaging: 0; Bfl-1 A1 inh: 0; SR-BI HDL uptake: 110*; SR-BI DiI-HDL act: -110

Results for CC(C)CCOc1ccc(C2CC(=O)N(C)C2=O)cc1 (configuration not stated) ?
Vif imaging: 4; H9c2 TAG inh: 14; Bfl-1 A1 inh: 0; SR-BI HDL uptake: 17; SR-BI DiI-HDL act: -17

What do the screens show for `CCOC(=O)C1CCCN(C(=O)c2cc(S(=O)(=O)N(C)C)ccc2N2CCCC2)C1` (configuration not stated)?
Vif imaging: 56*; H9c2 TAG inh: 4; Bfl-1 A1 inh: 1; SR-BI HDL uptake: -6; SR-BI DiI-HDL act: 6

What do the screens show for `COC(=O)C(CO)NC(=O)C1CCCN1C(=O)CNC(=O)OCc1ccccc1` (configuration not stated)?
Vif imaging: -1; Bfl-1 A1 inh: 0; SR-BI HDL uptake: 16; SR-BI DiI-HDL act: -16

How did O=C(Nc1cccc(S(=O)(=O)NC2=NCCCCC2)c1)c1cc(-c2ccccc2)nc2ccccc12 do in these assays?
Vif imaging: 2; Bfl-1 A1 inh: 0; SR-BI HDL uptake: 77*; SR-BI DiI-HDL act: -77

How did C=CS(=O)(=O)N(Cc1ccccc1)[C@H](CO)CC(C)C do in these assays?
Vif imaging: 43; H9c2 TAG inh: -59; SR-BI HDL uptake: 3; SR-BI DiI-HDL act: -3

Results for COc1ccccc1Nc1ncc(C(=O)Nc2ccc(OC)c(OC)c2)c2ccccc12 ?
Vif imaging: inconclusive; Bfl-1 A1 inh: 0; SR-BI HDL uptake: 83*; SR-BI DiI-HDL act: -83

Results for COc1ccc(NC(=O)CN2C(=O)COc3ccc(S(=O)(=O)N4CCCCCC4)cc32)cc1 ?
Vif imaging: -7; Bfl-1 A1 inh: 0; SR-BI HDL uptake: -6; SR-BI DiI-HDL act: 6

What do the screens show for `O=C(N/N=C\c1cn[nH]c1-c1ccccc1)c1ccc([N+](=O)[O-])cc1`?
Vif imaging: 1; H9c2 TAG inh: 13; Bfl-1 A1 inh: 0; SR-BI HDL uptake: 9; SR-BI DiI-HDL act: -9

How did COc1ccc(OC)c(C2=NOC(C(=O)N3CCN(c4ccccc4)CC3)C2)c1 (configuration not stated) do in these assays?
Vif imaging: 2; H9c2 TAG inh: -26; Bfl-1 A1 inh: 1; SR-BI HDL uptake: 71*; SR-BI DiI-HDL act: -71

What do the screens show for `CSC1=NS(=O)(=O)c2c(C)nn(C)c2S1`?
Vif imaging: 2; H9c2 TAG inh: -3; Bfl-1 A1 inh: 0; SR-BI HDL uptake: -4; SR-BI DiI-HDL act: 4

How did Cc1ccc(NC(=O)c2nc[nH]c2C(=O)Nc2ccccc2F)cc1 do in these assays?
Vif imaging: 90*; H9c2 TAG inh: -9

What do the screens show for `Cc1ccc(NN2C(=O)C=C(c3ccc(Cl)cc3)C2=O)cc1`?
Vif imaging: 3; H9c2 TAG inh: -2; Bfl-1 A1 inh: 11*; SR-BI HDL uptake: 6; SR-BI DiI-HDL act: -6

What do the screens show for `CCOc1ccc(-c2cc3cc(OC)c(OC)cc3c(C)n2)cc1`?
Vif imaging: -2; Bfl-1 A1 inh: 1; SR-BI HDL uptake: 74*; SR-BI DiI-HDL act: -74

What do the screens show for `COc1ccc(C(=O)/C=C/Nc2ccc(NC(C)=O)cc2)cc1OC`?
Vif imaging: -7; Bfl-1 A1 inh: 1; SR-BI HDL uptake: 46; SR-BI DiI-HDL act: -46

What do the screens show for `CNc1ccc(Br)cc(C(=O)/C=C/c2cccc(OC)c2OC)c1=O`?
Vif imaging: 75*; Bfl-1 A1 inh: 1; SR-BI HDL uptake: 22; SR-BI DiI-HDL act: -22

What do the screens show for `O=C(CN(c1cccc(C(F)(F)F)c1)S(=O)(=O)c1ccc(Cl)c([N+](=O)[O-])c1)NCc1ccc(F)cc1`?
Vif imaging: 7; H9c2 TAG inh: 8; Bfl-1 A1 inh: 0; SR-BI HDL uptake: -2; SR-BI DiI-HDL act: 2

How did Cc1sc2ncnc(N3CCC(C(=O)NNC(=O)COc4ccc(Br)cc4)CC3)c2c1C do in these assays?
Vif imaging: -3; H9c2 TAG inh: 10; Bfl-1 A1 inh: 0; SR-BI HDL uptake: 81*; SR-BI DiI-HDL act: -81

What do the screens show for `O=C1/C(=N\S(=O)(=O)c2cccs2)C([n+]2cccc(Cc3ccccc3)c2)=C([O-])c2ccccc21`?
Vif imaging: 0; H9c2 TAG inh: 73*; Bfl-1 A1 inh: 0; SR-BI HDL uptake: -3; SR-BI DiI-HDL act: 3

How did CCC(=O)N(NC1=NS(=O)(=O)c2ccccc21)S(=O)(=O)c1ccc(C)cc1 do in these assays?
Vif imaging: -2; H9c2 TAG inh: -8; Bfl-1 A1 inh: 1; SR-BI HDL uptake: -16; SR-BI DiI-HDL act: 16

Results for Cc1cccc(C(=O)Nc2cccc(C(=O)N/N=C/c3ccc4c(c3)OCO4)c2)c1 ?
Vif imaging: 12; Bfl-1 A1 inh: -2; SR-BI HDL uptake: 55; SR-BI DiI-HDL act: -55

What do the screens show for `CCC(=O)N1CCN(c2ccc(NC(=O)c3ccc([N+](=O)[O-])o3)cc2)CC1`?
Vif imaging: 73*; H9c2 TAG inh: 81; SR-BI HDL uptake: -4; SR-BI DiI-HDL act: 4

What do the screens show for `COc1ccc(C(=O)Nc2ccc(NC(=O)c3cc(OC)c(OC)c(OC)c3)cn2)cc1`?
Vif imaging: 9; Bfl-1 A1 inh: 1; SR-BI HDL uptake: 77*; SR-BI DiI-HDL act: -77

What do the screens show for `Cc1cc(C)n2nc(SCC(=O)N3CCCC(C)C3)nc2n1` (configuration not stated)?
Vif imaging: 9; H9c2 TAG inh: 0; Bfl-1 A1 inh: 0; SR-BI HDL uptake: -1; SR-BI DiI-HDL act: 1

What do the screens show for `COc1ccc(-c2cn3c(C)c(C(=O)Nc4ccncc4)sc3n2)cc1`?
Vif imaging: 7; H9c2 TAG inh: -7; Bfl-1 A1 inh: 0; SR-BI HDL uptake: 83*; SR-BI DiI-HDL act: -83

Results for Cc1cc2oc(=O)cc(-c3ccccc3)c2c(C)c1-c1ccc(C#N)cc1 ?
Vif imaging: -7; H9c2 TAG inh: 12; SR-BI HDL uptake: 82*; SR-BI DiI-HDL act: -82

Screens: PubChem, several laboratories
